# Compounds with a hit are over-represented: about 2.4% of the library has one in this group of screens.
# Rpn11 block: Rpn11 (human) deubiquitinase inhibition | hit rate 0.59% among 360,000 | inhibition, % at 20 µM | human 26S proteasome, Ub4-pepOG fluorescence polarization; 20S core pre-blocked with epoxomicin;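 active = inhibition at 20 µM, scaled to each plate's controls, above about 33%, limit read from the data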
# CSN deneddyl inh: inhibitors of human CSN-mediated cullin deneddylation | Q92905 | Purified CSN, SCF-Nedd8-OG deneddylation, fluorescence polarization | inhibition, % at 12.5 µM | hit rate 0.38% among 360,000;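 active = pattern-corrected inhibition above about 35%, with an unprinted fluorescence ratio check between 0.5 and 1.5, limit read from the data, passing the limit was not always enough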;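 note: 0% = enzyme with substrate and 100% = substrate without enzyme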
#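 Test system: purified human Csn5 enzyme expressed in HEK293T cells. Amount: 0.24 nM enzyme. Reagent: SCFSkp2-Nedd8OG substrate at 10 nM final. Schedule: 90 min incubation of compound, enzyme and substrate at room temperature. Detection: fluorescence polarization. Read-out: % inhibition of substrate cleavage by Csn5.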
# Neddyl block: blocks human cullin neddylation; AID 651699; inhibition, % at 25 µM; TR-FRET cullin neddylation, biochemical; hit rate 0.58% among 360,000; in the data active = inhibition above about 36%
# Target sequence (P61081 whole entry, looked up): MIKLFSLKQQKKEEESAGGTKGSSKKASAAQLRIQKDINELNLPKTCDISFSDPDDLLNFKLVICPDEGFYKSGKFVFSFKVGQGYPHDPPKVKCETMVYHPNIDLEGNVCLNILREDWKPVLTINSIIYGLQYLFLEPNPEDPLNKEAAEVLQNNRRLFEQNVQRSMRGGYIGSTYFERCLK
# Target sequence (Q13564 whole entry, looked up): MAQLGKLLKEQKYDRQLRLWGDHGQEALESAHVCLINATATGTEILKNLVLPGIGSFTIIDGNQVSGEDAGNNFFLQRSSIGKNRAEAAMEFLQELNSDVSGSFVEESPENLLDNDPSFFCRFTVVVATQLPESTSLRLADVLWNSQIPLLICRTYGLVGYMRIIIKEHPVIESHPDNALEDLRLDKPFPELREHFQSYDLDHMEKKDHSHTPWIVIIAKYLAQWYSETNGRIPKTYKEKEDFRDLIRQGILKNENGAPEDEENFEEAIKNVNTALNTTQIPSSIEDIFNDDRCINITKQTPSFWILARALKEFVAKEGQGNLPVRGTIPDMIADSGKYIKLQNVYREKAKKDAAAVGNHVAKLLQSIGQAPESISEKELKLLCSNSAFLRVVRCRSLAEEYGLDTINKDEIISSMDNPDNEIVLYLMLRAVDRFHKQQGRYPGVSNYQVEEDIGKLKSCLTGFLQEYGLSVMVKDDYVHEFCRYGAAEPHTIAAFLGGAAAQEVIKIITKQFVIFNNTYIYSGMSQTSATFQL
# TPT1 inh: C. albicans TPT1 enzyme inhibition; recombinant caTPT1, FP RNA substrate dephosphorylation; inhibition, % at 5 µM; hit rate 0.81% among 300,000; AID 1962;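 active = inhibition above the mean of all tested compounds plus 3 SD, set per screening campaign, cut at about 24% in these data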;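 note: plate controls were DMSO alone for no effect and ferristatin control at 100 nM for full effect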
# Rin1 Abl inh: inhibitors of human Rin1-Abl protein interaction | P00519+Q13671 | AID 588664 | hit rate 0.4% among 360,000 | inhibition, % at 7.35 µM | TR-FRET Rin1/Abl binding, biochemical; in the data active = inhibition above about 5%, passing the limit was not always enough
# HNF4A DNA FP: change in binding of human HNF4 alpha to DNA; HNF4a-FITC DNA binding, fluorescence polarization, 1 h; activity change, % at 10 µM; AID 1224865; P41235; hit rate 0.3% among 360,000; in the data active = activity change above about 30%, passing the limit was not always enough
# Rin1 Abl conf: Rin1-Abl interaction inhibition confirmation; hit rate 49% among 1,300; inhibition, % at 7.35 µM; AID 602124; shares compounds with Rin1 Abl inh; TR-FRET Rin1-Abl binding, purified proteins
# GFP quencher: counter-screen for Rin1-Abl inhibitors: GFP fluorescence quenchers; hit rate 8.5% among 1,300; inhibitors/quenchers counterscreen; shares compounds with Rin1 Abl inh; inhibition, % at 6.75 µM;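 note: ABL1-eGFP fusion protein alone without its partner RIN1-SBP; 0% = protein with vehicle and 100% = wells lacking protein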
# GFP quench DR: quenches GFP in dose response, Rin1-Abl counter-screen; shares compounds with Rin1 Abl inh; GFP fluorescence interference/quenching counterscreen; IC50, µM; 230 tested, under 10 active; call rule not given here;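 note: ABL1-eGFP fusion protein alone without its RIN1 binding partner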
# The depositor's hits bear a star; · = no result given. Cut-off read from the data, not from the text of the source, unless noted: active = inhibition above about 6.5%; inactive = the rest.
SMILES,Rpn11 block,CSN deneddyl inh,Neddyl block,TPT1 inh,Rin1 Abl inh,HNF4A DNA FP,Rin1 Abl conf,GFP quencher,others
CCN(CC(=O)Nc1ccccc1C(F)(F)F)C(=O)COc1cccc2c1OC(C)(C)C2,-5,7,0,1,0,-1,·,·,
O=S(=O)(NCC1NCCc2ccccc21)c1ccccc1 (stereo not drawn),-2,0,19,-4,4,3,·,·,
O=C(N/N=C/c1cc(Br)ccc1O)c1ccncc1,36,9,-7,12,-4,8,·,·,
COC(=O)c1ccc(CSc2nnc(CNC(=O)c3ccccc3F)o2)o1,-2,3,4,-7,8.5*,0,11*,1,
CN(CC(=O)Nc1cc(S(=O)(=O)N2CCOCC2)ccc1Cl)C1CCS(=O)(=O)C1 (stereo not drawn),-3,-1,-13,4,9.4*,0,1,-1,
COC(=O)/C(C#N)=C/c1c[nH]c2ccccc12,-2,-2,-22,2,-6,-3,·,·,
Cc1[nH]c(=O)[nH]c1C(=O)CCCCC(=O)OCC(=O)Nc1ccccn1,-2,-2,-7,-1,90*,-1,97*,-1,
Cc1nn(C)c(C(=O)NNC(=S)NCc2ccccc2)c1Cl,-2,4,-9,·,7.3*,3,-3,0,
N#C/C(=C\c1ccc(Sc2nc3ccccc3[nH]2)o1)c1ccccc1,0,1,-6,3,-1,8,·,·,
CCc1ccc(C2CC(c3ccc(C)cc3)n3nc(N)nc3N2)cc1 (stereo not drawn),-7,6,1,·,0,2,·,·,
COC(=O)C=CC(=NNc1ccccc1)c1ccccc1,4,2,-1,·,9.1*,-2,-2,-1,
O=c1c(OC2OC(CO)C(O)C(O)C2O)c(-c2ccc(O)c(O)c2)oc2cc(O)cc(O)c12 (stereo not drawn),-6,-1,-36,-2,16*,6,15*,4,
NC(=O)C1CCN(C(=O)c2cccc3ccccc23)CC1,1,1,4,-1,1,0,·,·,
Cc1ccc(OCC(O)Cn2c(N3CCCCC3)nc3c2c(=O)[nH]c(=O)n3C)cc1C (stereo not drawn),0,-4,-8,2,2,-1,·,·,
CCNc1nc(N2CCCCC2)nc(-n2nnc(C(=O)OCC)c2C)n1,2,0,-3,-2,5.8*,0,2,1,
Cc1ccc(CNC(=O)C2CCN(S(=O)(=O)c3ccc(Br)s3)CC2)cc1,-1,-4,-6,1,2,1,·,·,
CCc1cccc(NC(=O)c2sc3nc4n(c(=O)c3c2C)CCC4)c1,-5,2,-48,-4,10*,-2,-3,0,
Cc1ccc(CNC(=O)Cc2ccc(NC3=NC4CS(=O)(=O)CC4S3)cc2)cc1 (stereo not drawn),-3,-3,6,-1,10*,-1,6,1,
O=C(c1cncc(Br)c1)N1CCN(c2ccc(N3CCOCC3)nn2)CC1,-5,7,30,-2,-1,-2,·,·,
COc1ccc(NC(=O)N2CCC(C(=O)c3ccc(F)cc3)CC2)cc1,6,2,-4,-1,0,5,·,·,
Cn1c(=O)c2c(nc(N3CCC(C(N)=O)CC3)n2CCSc2nc3ccccc3s2)n(C)c1=O,2,4,10,1,9.7*,-4,7.0*,0,
COc1ccc(OC)c(NC(=O)COc2ccc(S(=O)(=O)NC(C)C)cc2)c1,4,0,-11,3,7.4*,1,-1,0,
CCCn1c(=N)c(C#N)cc2c(=O)n3ccccc3nc21,·,0,·,0,1,21,·,·,
O=c1cc(Nc2cccc(Br)c2)[nH]c(=O)[nH]1,3,-9,-11,-11,5,1,·,·,
O=C1NC(=Nc2ccc(O)cc2)S/C1=C/c1ccco1,4,5,-17,-1,-3,0,·,·,
SMILES,Rpn11 block,CSN deneddyl inh,Neddyl block,TPT1 inh,Rin1 Abl inh,HNF4A DNA FP,Rin1 Abl conf,GFP quencher,others
Cc1ccc(Nc2nc3ccccc3s2)cc1,11,-9,6,-1,-1,-3,·,·,
CC(C)(C)NC(=O)c1ccc(NC(=O)c2ccccc2-c2ccccc2C(=O)O)cc1,4,-1,4,0,6.5*,0,0,1,
CC1=C(C(=O)OC(C)C)C2(O)C(=O)c3ccccc3C2(O)N1 (stereo not drawn),3,0,-13,-3,13*,-1,-2,-1,
COc1ccc(OC)c(NC(=O)COC(=O)CCNc2ccccc2OC)c1,3,-1,-11,·,1,1,·,·,
CNc1ccc(/C=C/C(=O)c2cccc3ccccc23)cc1[N+](=O)[O-],4,3,-21,3,-6,1,·,·,
Cc1ccc(C(=O)NCCc2nnc3ccc(SCC(=O)N4CCCC4)nn23)cc1,-3,-3,8,2,15*,2,11*,-1,
COc1cc(C(=O)Nc2ccccc2N2CCOCC2)ccc1OCC(=O)N1CCOCC1,-6,-1,12,1,4,5,·,·,
COc1ccc(C(=O)C2CCCN(Cc3cccn3-c3nccs3)C2)cc1OC (stereo not drawn),7,-5,3,0,6.0*,-1,-3,-1,
CC(C)CNc1ncnc2c1ncn2[C@H]1CN(Cc2ccc(Cl)cc2)C[C@@H](CO)O1,-2,2,-3,·,18*,-2,10*,-2,
CN(CCc1ccccc1)C(=O)c1ccc(NC(=O)Cc2cccc(NC(=O)C3CCN(C(=O)c4ccccc4)CC3)c2)cc1,2,1,-7,·,9.1*,-1,9.1*,1,
CN(c1ccccc1C(=O)N1CCN(Cc2ccc3c(c2)OCO3)CC1)S(C)(=O)=O,-2,-6,5,0,2,-2,·,·,
O=c1[nH]c2ccccc2n1CCCSCCCn1c(=O)[nH]c2ccccc21,-5,-4,-1,-3,8.7*,0,14*,1,
CCOc1ccc(S(=O)(=O)N2CCN(C)CC2)c(C)c1C,3,0,4,-2,5.8*,1,0,-1,
Cc1cc2cc(CNC(=S)Nc3ccc(OC(F)(F)F)cc3)ccc2[nH]1,-4,-2,-32,-1,6.1*,-1,2,0,
